# Source: ChEMBL document CHEMBL1143802, “Synthesis and biological evaluation of some 6-substituted purines” (Eur J Med Chem, 2007)
# Experiments:
# Leishmania amazonensis = assay: Antileishmanial activity against Leishmania amazonensis MHOM/Br/75/Josefa promastigotes by MTT colorimetric method; format: functional, organism-based
# In short: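 Log-phase promastigotes grown at 24 °C in Warren's medium (brain heart infusion with hemin and folic acid) plus 10% fetal bovine serum. Seeded at 2 million cells/mL and preincubated 1 h at 24 °C. Compounds added in water or DMSO (up to 1% v/v), each concentration in triplicate. Incubated three days, viability read by MTT, and IC50 taken as 50% growth inhibition.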
# Leishmania chagasi = assay: Antileishmanial activity against Leishmania chagasi MHOM/Br/74/PP75 promastigotes by MTT colorimetric method; format: functional, organism-based
# In short: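 Log-phase promastigotes kept at 24 °C in Medium 199 plus 10% fetal bovine serum. Seeded at 3 million cells/mL and held 1 h at 24 °C before compound addition in water or DMSO (up to 1% v/v). Each concentration run in triplicate over a three-day incubation. Viability measured by MTT; IC50 is the concentration giving 50% growth inhibition.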
structure (smiles),measurement,setting,value
NCCNCCCSc1ncnc2[nH]cnc12,IC50,Leishmania amazonensis,> 227 µM
same,IC50,Leishmania chagasi,> 227 µM
CC1(C)O[C@H]2[C@H]3OC(C)(C)O[C@]3(CSc3ncnc4[nH]cnc34)OC[C@H]2O1,IC50,Leishmania amazonensis,> 227 µM
same,IC50,Leishmania chagasi,> 227 µM
CO[C@@H]1O[C@H](CSc2ncnc3[nH]cnc23)[C@@H](O)[C@H]1O,IC50,Leishmania amazonensis,29 µM
same,IC50,Leishmania chagasi,> 227 µM
Sc1ncnc2nc[nH]c12 [MERCAPTOPURINE ANHYDROUS],IC50,Leishmania amazonensis,> 227 µM
same,IC50,Leishmania chagasi,> 227 µM
ClCCCSc1ncnc2[nH]cnc12,IC50,Leishmania amazonensis,50 µM
same,IC50,Leishmania chagasi,> 227 µM
O=C(O)CSc1ncnc2[nH]cnc12,IC50,Leishmania amazonensis,39 µM
same,IC50,Leishmania chagasi,> 227 µM
C[C@@H]1[C@H](O)[C@@H](C)/C=C/C=C/C=C/C=C/C=C/C=C/C=C/[C@H](O[C@@H]2O[C@H](C)[C@@H](O)[C@H](N)[C@@H]2O)C[C@@H]2O[C@](O)(C[C@@H](O)C[C@@H](O)[C@H](O)CC[C@@H](O)C[C@@H](O)CC(=O)O[C@H]1C)C[C@H](O)[C@H]2C(=O)O [AMPHOTERICIN B],IC50,Leishmania amazonensis,0.9 µM
same,IC50,Leishmania chagasi,1.9 µM
CCOC(=O)CSc1ncnc2[nH]cnc12,IC50,Leishmania amazonensis,> 227 µM
same,IC50,Leishmania chagasi,> 227 µM
CO[C@@H]1O[C@H](CSc2ncnc3[nH]cnc23)[C@H]2OC(C)(C)O[C@@H]12,IC50,Leishmania amazonensis,> 227 µM
same,IC50,Leishmania chagasi,> 227 µM
CC1(C)O[C@H]2[C@@H](O1)[C@@H](CSc1ncnc3[nH]cnc13)O[C@@H]1OC(C)(C)O[C@@H]12,IC50,Leishmania amazonensis,> 227 µM
same,IC50,Leishmania chagasi,> 227 µM
c1nc(SCCCNC2CCCCC2)c2nc[nH]c2n1,IC50,Leishmania amazonensis,> 227 µM
same,IC50,Leishmania chagasi,> 227 µM
NCCSCCCSc1ncnc2[nH]cnc12,IC50,Leishmania amazonensis,50 µM
same,IC50,Leishmania chagasi,> 227 µM
O=C1c2ccccc2C(=O)N1CCCCSc1ncnc2[nH]cnc12,IC50,Leishmania amazonensis,> 227 µM
same,IC50,Leishmania chagasi,> 227 µM
